Measurements: ChEMBL document CHEMBL1944532, “Synthesis and evaluation of anticancer activity of some novel 6-aryl-2-(p-sulfamylphenyl)-pyridazin-3(2H)-ones” (Eur J Med Chem, 2012)
Activity calls are given as the source filed them. The rule behind the calls is not given here.

Experiments:
NCI-H23 [1] = assay: Antitumor activity against human NCI-H23 cells implanted in mouse dosed qd for 4 days by formazan dye-based hollow fiber assay; assay type: functional, organism-based
Method in brief: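 Cells grown inside polyvinylidene fluoride hollow fibers; each line implanted into both intraperitoneal and subcutaneous compartments in mice. Compound given ip at two doses on a QD x 4 schedule. Fibers then recovered and viable cell mass measured by formazan dye conversion. Scored 2 per dose giving ≥50% reduction in viable cell mass (%T/C 50).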

SR = assay: Cytotoxicity against human SR cells assessed as cell growth at 10 uM after 48 hrs by SRB assay; assay type: functional; details: read-out: Activity
Method in brief: (§1)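 NCI primary one-dose screen at 10^-5 M against the full panel of about 60 human tumour cell lines, run to the NCI Drug Evaluation Branch protocol.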

UACC-257 = assay: Cytotoxicity against human UACC257 cells after 48 hrs by SRB assay; assay type: functional; details: UACC-257, 48 h
Method in brief: (§2)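 NCI 60-cell-line five-dose screen. Cells were grown in 1640 medium with 5% fetal calf serum and 2 mM L-glutamine, with inoculum density set by cell line, and pre-incubated 24 h. Compound in DMSO was added at 10^-4 to 10^-8 M (10-fold steps) with 48 h continuous exposure. Growth was read by SRB protein assay, and GI50, TGI and LC50 were derived from dose-response.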

HOP-62 = assay: Cytotoxicity against human HOP62 cells assessed as cell growth at 10 uM after 48 hrs by SRB assay; assay type: functional; details: HOP-62, 48 h, read-out: Activity
Method in brief: (§3)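 NCI primary single-dose screen at 10^-5 M against the ~60 human tumour cell line panel. Cells grown in RPMI-1640 with 5% fetal calf serum and 2 mM L-glutamine and pre-incubated 24 h before compound addition. Compound added from DMSO solution with 48 h exposure. Growth read by sulforhodamine B protein staining.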

SF-268 = assay: Cytotoxicity against human SF268 cells after 48 hrs by SRB assay; assay type: functional; details: SF-268, 48 h
Method in brief: (§4)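 NCI five-dose screen on the ~60-line human tumor panel. Cells grown in RPMI-1640 with 5% fetal calf serum and 2 mM L-glutamine, seeded at line-dependent density and preincubated 24 h. Compound added from DMSO at 10-fold dilutions from 10^-4 to 10^-8 M, continuous exposure 48 h. Growth read by sulforhodamine B protein stain. GI50, TGI and LC50 derived per line.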

MCF7 = assay: Cytotoxicity against human MCF7 cells after 48 hrs by SRB assay; assay type: functional; details: MCF7, 48 h; method in brief: as §4
SK-MEL-2 = assay: Cytotoxicity against human SK-MEL-2 cells after 48 hrs by SRB assay; assay type: functional; details: SK-MEL-2, 48 h; method in brief: as §4
[2] = Toxicity in ip dosed athymic nude mouse assessed as body weight loss after 2 weeks; assay type: organism-based; details: in vivo
Method in brief: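 Maximum tolerated dose determination in athymic nude mice. Single ip injection of 400, 200 or 100 mg/kg, one mouse per dose. Compound solubilized in DMSO. Feed and water ad libitum. Mice observed 2 weeks for body weight loss, lethality and other toxicity signs; sacrificed if weight loss exceeds 20%.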

SW-620 = assay: Cytotoxicity against human SW620 cells assessed as cell growth at 10 uM after 48 hrs by SRB assay; assay type: functional; details: SW-620, 48 h, read-out: Activity; method in brief: as §1
OVCAR-4 = assay: Cytotoxicity against human OVCAR4 cells assessed as cell growth at 10 uM after 48 hrs by SRB assay; assay type: functional; details: OVCAR-4, 48 h, read-out: Activity
Method in brief: (§5)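 NCI primary single-dose screen at 10^-5 M against the full panel of about 60 human tumor cell lines. Cells were in RPMI-1640 with 5% fetal calf serum and 2 mM L-glutamine and preincubated 24 h. Compound was given in DMSO with 48 h exposure. Growth was estimated by sulforhodamine B protein assay.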

CCRF-CEM [3] = assay: Cytotoxicity against human CCRF-CEM cells assessed as cell growth at 10 uM after 48 hrs by SRB assay; assay type: functional; details: read-out: Activity; method in brief: as §3
K562 = assay: Cytotoxicity against human K562 cells assessed as cell growth at 10 uM after 48 hrs by SRB assay; assay type: functional; details: K562, 48 h, read-out: Activity; method in brief: as §3
CCRF-CEM [4] = assay: Cytotoxicity against human CCRF-CEM cells after 48 hrs by SRB assay; assay type: functional
Method in brief: (§6)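 NCI ~60-line panel in RPMI-1640 with 5% fetal calf serum and 2 mM L-glutamine, pre-incubated 24 h. Compound in DMSO tested at five 10-fold concentrations (10^-4 to 10^-8 M) with 48 h continuous exposure. Growth measured by sulforhodamine B protein assay. GI50 (50% net growth inhibition), TGI (total inhibition) and LC50 (50% net cell death) derived from dose-response.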

SK-MEL-28 = assay: Cytotoxicity against human SK-MEL-28 cells after 48 hrs by SRB assay; assay type: functional; details: SK-MEL-28, 48 h; method in brief: as §2
ACHN = assay: Cytotoxicity against human ACHN cells assessed as cell growth at 10 uM after 48 hrs by SRB assay; assay type: functional; details: read-out: Activity; method in brief: as §3
NCI-H23 [5] = assay: Cytotoxicity against human NCI-H23 cells after 48 hrs by SRB assay; assay type: functional; details: NCI-H23, 48 h; method in brief: as §4
HOP-92 = assay: Cytotoxicity against human HOP92 cells after 48 hrs by SRB assay; assay type: functional; details: HOP-92, 48 h; method in brief: as §6
U-251 = assay: Cytotoxicity against human U251 cells after 48 hrs by SRB assay; assay type: functional; details: U-251, 48 h; method in brief: as §2
Hs-578T = assay: Cytotoxicity against human Hs578T cells assessed as cell growth at 10 uM after 48 hrs by SRB assay; assay type: functional; details: read-out: Activity; method in brief: as §3
A498 [6] = assay: Cytotoxicity against human A498 cells assessed as cell growth at 10 uM after 48 hrs by SRB assay; assay type: functional; details: A498, 48 h, read-out: Activity; method in brief: as §3
OVCAR-8 = assay: Cytotoxicity against human OVCAR8 cells assessed as cell growth at 10 uM after 48 hrs by SRB assay; assay type: functional; details: OVCAR-8, 48 h, read-out: Activity; method in brief: as §5
A498 [7] = assay: Cytotoxicity against human A498 cells after 48 hrs by SRB assay; assay type: functional; details: A498, 48 h; method in brief: as §6
SF-539 = assay: Cytotoxicity against human SF539 cells assessed as cell growth at 10 uM after 48 hrs by SRB assay; assay type: functional; details: SF-539, 48 h, read-out: Activity; method in brief: as §5

Question: For `CCc1ccc(-c2ccc(=O)n(-c3ccc(S(N)(=O)=O)cc3)n2)cc1`, which Activity (NCI-H23 [1]) is on record?
Answer: The Activity was “inactive”.

Question: What about the growth at 10 µM (SR) of the same compound?
Answer: Its growth at 10 µM is -11.9%.

Question: And the LC50 (UACC-257)?
Answer: The LC50 was over 100 µM.

Question: What about the GI50 (UACC-257; read-out: GI50) of the same compound?
Answer: Its GI50 is over 100 µM.

Question: What about the GI50 (UACC-257; read-out: pGI50 (converted)) of the same compound?
Answer: The GI50 was over 100 µM.

Question: What about the TGI (UACC-257; read-out: pTGI) of the same compound?
Answer: Its TGI is over 100 µM.

Question: And the growth at 10 µM (HOP-62)?
Answer: Its growth at 10 µM is 59.9%.

Question: What about the LC50 (SF-268) of the same compound?
Answer: The LC50 was over 100 µM.

Question: And the GI50 (SF-268; read-out: GI50)?
Answer: The GI50 was 4.25 µM.

Question: And the GI50 (SF-268; read-out: pGI50 (converted))?
Answer: The GI50 was 4.27 µM.

Question: And the TGI (SF-268; read-out: pTGI (converted))?
Answer: Its TGI is 47.9 µM.

Question: What about the LC50 (MCF7) of the same compound?
Answer: The LC50 was over 100 µM.

Question: What about the GI50 (MCF7; read-out: GI50) of the same compound?
Answer: The GI50 was 615 nM.

Question: What about the GI50 (MCF7; read-out: pGI50 (converted)) of the same compound?
Answer: The GI50 was 617 nM.

Question: And the TGI (MCF7; read-out: pTGI (converted))?
Answer: Its TGI is 19.1 µM.

Question: What about the LC50 (SK-MEL-2) of the same compound?
Answer: Its LC50 is over 100 µM.

Question: And the GI50 (SK-MEL-2; read-out: GI50)?
Answer: The GI50 was 10.7 µM.

Question: What about the GI50 (SK-MEL-2; read-out: pGI50 (converted)) of the same compound?
Answer: The GI50 was 10.7 µM.

Question: And the TGI (SK-MEL-2; read-out: pTGI (converted))?
Answer: The TGI was 72.4 µM.

Question: What about the MTD at 336 h [2] of the same compound?
Answer: Its MTD at 336 h is 400 mg/kg.

Question: What about the growth at 10 µM (SW-620) of the same compound?
Answer: Its growth at 10 µM is 35%.

Question: And the growth at 10 µM (OVCAR-4)?
Answer: The growth at 10 µM was 74.5%.

Question: What about the growth at 10 µM (CCRF-CEM [3]) of the same compound?
Answer: Its growth at 10 µM is 27.9%.

Question: What about the growth at 10 µM (K562) of the same compound?
Answer: The growth at 10 µM was 11%.

Question: What about the LC50 (CCRF-CEM [4]) of the same compound?
Answer: The LC50 was over 100 µM.

Question: And the GI50 (CCRF-CEM [4]; read-out: GI50)?
Answer: Its GI50 is 786 nM.

Question: What about the GI50 (CCRF-CEM [4]; read-out: pGI50 (converted)) of the same compound?
Answer: The GI50 was 794 nM.

Question: And the TGI (CCRF-CEM [4]; read-out: pTGI)?
Answer: Its TGI is over 100 µM.

Question: What about the LC50 (SK-MEL-28) of the same compound?
Answer: The LC50 was over 100 µM.

Question: What about the GI50 (SK-MEL-28; read-out: GI50) of the same compound?
Answer: The GI50 was 1370 nM.

Question: What about the GI50 (SK-MEL-28; read-out: pGI50 (converted)) of the same compound?
Answer: The GI50 was 1380 nM.

Question: And the TGI (SK-MEL-28; read-out: pTGI)?
Answer: The TGI was over 100 µM.

Question: And the growth at 10 µM (ACHN)?
Answer: The growth at 10 µM was 60.3%.

Question: What about the LC50 (NCI-H23 [5]) of the same compound?
Answer: Its LC50 is over 100 µM.

Question: What about the GI50 (NCI-H23 [5]; read-out: GI50) of the same compound?
Answer: Its GI50 is 16.9 µM.

Question: What about the GI50 (NCI-H23 [5]; read-out: pGI50 (converted)) of the same compound?
Answer: The GI50 was 17 µM.

Question: And the TGI (NCI-H23 [5]; read-out: pTGI)?
Answer: Its TGI is over 100 µM.

Question: What about the LC50 (HOP-92) of the same compound?
Answer: Its LC50 is over 100 µM.

Question: And the GI50 (HOP-92; read-out: GI50)?
Answer: Its GI50 is 17.3 µM.

Question: And the GI50 (HOP-92; read-out: pGI50 (converted))?
Answer: The GI50 was 17.4 µM.

Question: And the TGI (HOP-92; read-out: pTGI (converted))?
Answer: Its TGI is 75.9 µM.

Question: And the LC50 (U-251)?
Answer: The LC50 was over 100 µM.

Question: And the GI50 (U-251; read-out: GI50)?
Answer: The GI50 was 1580 nM.

Question: What about the GI50 (U-251; read-out: pGI50 (converted)) of the same compound?
Answer: Its GI50 is 1580 nM.

Question: What about the TGI (U-251; read-out: pTGI (converted)) of the same compound?
Answer: Its TGI is 24 µM.

Question: What about the growth at 10 µM (Hs-578T) of the same compound?
Answer: Its growth at 10 µM is 28.6%.

Question: What about the growth at 10 µM (A498 [6]) of the same compound?
Answer: The growth at 10 µM was 40.3%.

Question: What about the growth at 10 µM (OVCAR-8) of the same compound?
Answer: The growth at 10 µM was 51.2%.

Question: What about the LC50 (A498 [7]) of the same compound?
Answer: Its LC50 is over 100 µM.

Question: What about the GI50 (A498 [7]; read-out: GI50) of the same compound?
Answer: The GI50 was 1970 nM.

Question: What about the GI50 (A498 [7]; read-out: pGI50 (converted)) of the same compound?
Answer: Its GI50 is 1950 nM.

Question: And the TGI (A498 [7]; read-out: pTGI (converted))?
Answer: The TGI was 38 µM.

Question: What about the growth at 10 µM (SF-539) of the same compound?
Answer: Its growth at 10 µM is 43.6%.
